Rows were chosen to be rich in hits. Some 2% of all compounds tested hit in one or more screens of this group.
HEK293 NFkB inh – inhibitors of PMA/ionomycin-induced NF-kB reporter, primary screen, antigen receptor NF-kB inhibitor project, cell-based, HEK-293 luciferase reporter, luminescence. HEK-293 NF-kB luciferase reporter. inhibition, % at 3 µM. hit rate 0.21% among 62,000;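 active = inhibition above the mean of all tested compounds plus 3 SD, cut at about 40% in these data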
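Material: HEK-293 cells with stable firefly luciferase reporter driven by four HIV NF-kB elements / Also added: PMA plus ionomycin mix as NF-kB-activating stimulus / Compound dosing: 3 µM once, 0.30% DMSO / Times: 1 h pretreatment, 16 h stimulation, 37 °C / Signal: luminescence / Evaluation: per-plate % inhibition versus controls / Benchmarks: DMSO and 10 µM reference inhibitor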
HER2 expr 66K – inhibitors of Her2 protein expression, primary screen, SKBR-3 cells, AlphaScreen, 66K library; Receptor tyrosine-protein kinase erbB-2 (Homo sapiens), P04626; SKBR-3 HER2 protein level, 18-24 h; hits give low values; HER2 level % of control, % at 10 µM; hit rate 0.69% among 65,000;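 active = HER2 level under 5% of the carrier-only control; inconclusive = no clear call, values can overlap the other calls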;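 note: lower value means stronger loss of Her2 protein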
Target sequence (P04626 whole entry, looked up): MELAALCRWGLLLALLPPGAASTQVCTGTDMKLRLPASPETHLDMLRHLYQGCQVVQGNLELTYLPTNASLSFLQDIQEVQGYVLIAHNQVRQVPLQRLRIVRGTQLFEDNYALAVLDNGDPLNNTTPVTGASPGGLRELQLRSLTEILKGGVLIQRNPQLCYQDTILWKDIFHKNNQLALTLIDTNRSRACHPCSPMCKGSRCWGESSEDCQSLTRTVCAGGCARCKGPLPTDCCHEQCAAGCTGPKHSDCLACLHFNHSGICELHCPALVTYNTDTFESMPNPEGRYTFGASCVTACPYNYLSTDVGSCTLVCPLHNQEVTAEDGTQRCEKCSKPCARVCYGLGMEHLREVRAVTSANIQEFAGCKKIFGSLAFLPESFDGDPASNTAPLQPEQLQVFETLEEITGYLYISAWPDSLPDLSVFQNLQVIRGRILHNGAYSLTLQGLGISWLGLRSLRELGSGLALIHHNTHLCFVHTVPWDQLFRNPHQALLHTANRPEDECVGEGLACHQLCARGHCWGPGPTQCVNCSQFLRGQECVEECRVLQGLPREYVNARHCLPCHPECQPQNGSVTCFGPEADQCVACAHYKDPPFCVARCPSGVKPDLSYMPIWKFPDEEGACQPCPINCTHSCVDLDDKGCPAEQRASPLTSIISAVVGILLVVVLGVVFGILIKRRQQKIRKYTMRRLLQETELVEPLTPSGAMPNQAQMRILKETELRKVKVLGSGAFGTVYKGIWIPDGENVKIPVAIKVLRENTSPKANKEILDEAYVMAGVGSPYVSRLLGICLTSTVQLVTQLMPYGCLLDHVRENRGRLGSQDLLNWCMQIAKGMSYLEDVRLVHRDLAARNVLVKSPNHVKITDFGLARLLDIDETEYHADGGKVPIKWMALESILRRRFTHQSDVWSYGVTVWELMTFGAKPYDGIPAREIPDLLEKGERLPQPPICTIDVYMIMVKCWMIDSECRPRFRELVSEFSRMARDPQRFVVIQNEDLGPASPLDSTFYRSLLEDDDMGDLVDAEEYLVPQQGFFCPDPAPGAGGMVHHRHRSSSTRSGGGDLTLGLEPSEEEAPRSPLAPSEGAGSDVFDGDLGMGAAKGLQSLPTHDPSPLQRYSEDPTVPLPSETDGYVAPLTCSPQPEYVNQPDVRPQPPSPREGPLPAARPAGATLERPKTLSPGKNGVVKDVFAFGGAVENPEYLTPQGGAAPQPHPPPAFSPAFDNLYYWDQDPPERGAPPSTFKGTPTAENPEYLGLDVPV
Jurkat viability – cytotoxicity toward Jurkat T cells, primary screen, cytotoxicity control, cell-based, Jurkat E6.1, 60K MLSMR library. Jurkat E6.1 viability, ATP luminescence, 48 h. inhibition, % at 4 µM. hit rate 1.2% among 56,000. AID 463, 2006;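 active = inhibition above the mean inhibition of all tested compounds plus 3 SD, cut at about 28% in these data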
SK-BR-3 tox 24h – SK-BR-3 proliferation inhibitors, primary screen, cell-based, human, 24 h | SK-BR-3 viability, CellTiter-Glo ATP luminescence; hits give low values | viability, % at 10 µM | hit rate 0.47% among 41,000 | AID 847, 2007;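 active = viability at or below the median of all test compounds minus 3 SD, in both replicates if run twice, cut at about 45% in these data; inconclusive = duplicate replicates that disagree with each other; inactive = viability above that cutoff in every replicate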
Of the large screens only hits and unclear results are named; the others gave an inactive call.

COc1ccccc1S(=O)(=O)Cc1ccc(C(=O)N2CCN(c3ccccc3)CC2)o1	none (no result: SK-BR-3 tox 24h)
CCOC(=O)c1[nH]c(C)c(C(=O)Nc2ccc(C)c(C)c2)c1C	none (no result: SK-BR-3 tox 24h)
CN1CCN(c2ncnc3c2sc2nc(N4CCCC4)c4c(c23)CC(C)(C)OC4)CC1	none (no result: Jurkat viability)
O=C1NC(c2ccncc2)Nc2ccccc21 (stereo unspecified)	none
O=C(c1cn(CC(=O)N2CCCC2)c2ccccc12)C1CCCCC1	none
Cc1onc(-c2ccccc2)c1C(N)=O	none
Cc1ccc(C2NC(=O)c3ccccc3N2)s1 (stereo unspecified)	Jurkat viability 75 (no result: SK-BR-3 tox 24h)
C=CCn1c(NC(=O)c2ccccc2)c(C#N)c2nc3ccccc3nc21	none (no result: SK-BR-3 tox 24h)
CCN(C(=O)c1cc2cc(OC)ccc2oc1=O)c1ccccc1	none
NS(=O)(=O)c1ccc(NC(=O)CSC2=NC(=O)C(c3ccccc3)C(=O)N2)cc1 (stereo unspecified)	none (no result: SK-BR-3 tox 24h)
O=C(CSc1nc(-c2ccc(F)cc2)cs1)N1CCN(C(=O)c2ccco2)CC1	none (no result: SK-BR-3 tox 24h)
CCOc1ccccc1NC(=O)CN(c1cc(C)cc(C)c1)S(=O)(=O)c1c(C)noc1C	none (no result: SK-BR-3 tox 24h)
CCC1C(=O)N=C(SCC(=O)Nc2ccc(C(=O)OC)cc2)NC1=O (stereo unspecified)	SK-BR-3 tox 24h 44.0
CN(C)S(=O)(=O)c1ccc(N2CCOCC2)nc1	none
Cc1ccccc1C1=NC(c2ccc(F)cc2F)ON1 (stereo unspecified)	none
CCOC(=O)/C=C/S(=O)(=O)c1ccc(NC(C)=O)cc1	HER2 expr 66K -22.4, Jurkat viability 52.5, SK-BR-3 tox 24h 3.0
C=CCn1c(=O)c(C(=O)Nc2nnc(C)s2)c(O)c2ccccc21	none
COc1ccc2c(=O)c3c(=O)n(Cc4ccco4)c(C(C)C)nc3oc2c1	none
CN1CC2=Cc3ccccc3OC23Oc2ccccc2C=C3C1	HER2 expr 66K -7.0
COC(=O)c1[nH]c2c(c1C)C(=O)CC(c1cc(OC)ccc1OC)C2 (stereo unspecified)	Jurkat viability 82.5 (no result: SK-BR-3 tox 24h)
C=CCNc1ncnc2ccccc12	none
CC(C)[C@H](NC(=O)OC(C)(C)C)c1nnc(S(=O)(=O)Cc2c(F)cccc2Cl)o1	HER2 expr 66K -13
COC(=O)c1[nH]c2c(c1C)C(=O)CC(c1cccs1)C2 (stereo unspecified)	Jurkat viability 97.2
CCCCOc1ccccc1NC(=O)c1ccco1	none (no result: SK-BR-3 tox 24h)
CCOc1ccc(NS(=O)(=O)c2ccc3c(c2)oc(=O)n3C)cc1	none
C=CCn1c(C#N)c(N)sc1=N	none
COc1ccc(CCNc2nnc(Sc3nnnn3-c3ccccc3)s2)cc1OC	Jurkat viability 99 (no result: SK-BR-3 tox 24h)
O=C(OCN1C(=O)c2ccccc2C1=O)c1ccco1	none
c1ccc(-n2c(-c3ccncc3)nnc2N2CCOCC2)cc1	HER2 expr 66K -3.3 (no result: SK-BR-3 tox 24h)
O=C(CCC1COc2ccccc2O1)NCc1ccco1 (stereo unspecified)	none
Cc1c(C(=O)NCCN2CCOCC2)oc2ccc(S(=O)(=O)N3CCCCCC3)cc12	HER2 expr 66K -22 (no result: Jurkat viability)
COc1ccc(CCNCc2csc3nc4ccccc4n23)cc1OC	Jurkat viability 46
CC1(C)CC(=O)c2c(noc2-c2ccccc2)C1	none (no result: SK-BR-3 tox 24h)
COc1cccc(/C=N/n2c(SC)nnc2-c2ccccc2)c1O	Jurkat viability 68.5 (no result: SK-BR-3 tox 24h)
COc1ccc[nH]c1=O	none (no result: HEK293 NFkB inh, Jurkat viability)
Cc1cccc(N2CCN(C(=O)C3CCN(c4nnc(-n5cccc5)s4)CC3)CC2C)c1 (stereo unspecified)	none (no result: SK-BR-3 tox 24h)
c1ccc(CNc2ncnc3ccccc23)cc1	Jurkat viability 69
CCN(CC)c1ccc(NC(=O)c2ccccc2F)cc1	Jurkat viability 57
CCc1cc2c(=O)n(Cc3ccco3)c(SCc3c(C)noc3C)nc2s1	Jurkat viability 88.2 (no result: SK-BR-3 tox 24h)
Cc1cc(NC(=O)CSc2nnc(C3CC3)n2C)no1	none
COc1ccc(CSc2nnnn2Cc2ccccc2)cc1OC	HER2 expr 66K -0.9
O=C(Nc1ccccc1NC(=O)NC1CCCCC1)NC1CCCCC1	HER2 expr 66K -15, SK-BR-3 tox 24h inconclusive
CCN(Cc1ccncc1)C(=O)c1cccs1	none (no result: SK-BR-3 tox 24h)
Cc1ccc(Cl)cc1N1CCN(C(=O)C2CCN(c3nnc(-n4cccc4)s3)CC2)CC1	Jurkat viability 41 (no result: SK-BR-3 tox 24h)
CCN1CCN(c2ncc3c(n2)CC(c2cc(OC)c(OC)c(OC)c2)CC3=O)CC1 (stereo unspecified)	Jurkat viability 80
CC1(C)CC(=O)C2(CC3=C(CC(C)(C)CC3=O)O2)C(=O)C1	HER2 expr 66K -33.0
CCN1CCCC1CNC(=O)C1CCN(Cc2nc(-c3cccc(Br)c3)oc2C)CC1 (stereo unspecified)	none (no result: SK-BR-3 tox 24h)
C=CCn1c(SCc2nc3ccccc3c(=O)[nH]2)nnc1-c1cc2cc(Cl)ccc2o1	HER2 expr 66K 3.3, SK-BR-3 tox 24h inconclusive
COc1ccccc1N1CCN(C(=O)c2c(-c3ccccc3)noc2C)CC1	Jurkat viability 88 (no result: SK-BR-3 tox 24h)
CCCn1c(SCC(=O)Nc2cccc(C)n2)nnc1-c1ccco1	HER2 expr 66K -22.9
O=C(Nc1ccc(Cl)cn1)c1cccc(F)c1	Jurkat viability 84.8
COc1ccccc1N1CCN(CC(=O)Nc2cc(C)nn2-c2nc(C)cc(C)n2)CC1	none (no result: Jurkat viability)
Cc1cccc(N2CCN(C(=O)CS(=O)(=O)Cc3nc(-c4ccccc4F)oc3C)CC2C)c1 (stereo unspecified)	none (no result: SK-BR-3 tox 24h)
Cc1cc(NC(=O)CSc2nnc3c(C)cc4c(C)ccc(C)c4n23)no1	Jurkat viability 90
CCc1cc2c(=O)n(Cc3ccco3)c(SCC(=O)N3CCCc4ccccc43)nc2s1	none (no result: SK-BR-3 tox 24h)
CCn1nccc1C(=O)Nc1ccc(Cl)cc1Cl	none
CCOc1cc2[nH]c(=O)n(CC3CCC(C(=O)NC(C)CC)CC3)c(=O)c2cc1OCC (stereo unspecified)	none (no result: SK-BR-3 tox 24h)
Clc1ccc(-n2ncc3c(NCCCn4ccnc4)ncnc32)cc1	none (no result: HEK293 NFkB inh, Jurkat viability)
COc1cccc(CNC(=O)c2cc3oc4ccccc4c3n2C)c1OC	Jurkat viability 29 (no result: SK-BR-3 tox 24h)
CCc1c(C)nc2ncnn2c1NCCc1ccc(OC)cc1	Jurkat viability 93 (no result: SK-BR-3 tox 24h)
COCCN1Cc2cccc(C(=O)NCc3ccc4c(c3)OCO4)c2C1=O	none (no result: SK-BR-3 tox 24h)
Cc1c(C(=O)NCCc2ccccc2)oc2ccc(S(=O)(=O)N3CCOCC3)cc12	none (no result: Jurkat viability)
COc1ccc(N(CC(O)Cn2nnc3ccccc32)S(=O)(=O)c2ccc(C)cc2)cc1 (stereo unspecified)	none
CCN(CC)S(=O)(=O)c1cccc(C(=O)Nc2nc3cc4c(cc3s2)OCCO4)c1	Jurkat viability 35.9 (no result: SK-BR-3 tox 24h)
COc1ccccc1S(=O)(=O)Cc1ccc(C(=O)N2CCN(c3cccc(Cl)c3)CC2)o1	Jurkat viability 80.8 (no result: SK-BR-3 tox 24h)
COc1ccc(OCC(=O)NCc2cccnc2)cc1	HER2 expr 66K -14.3
CC(C)NS(=O)(=O)c1ccc(OCC(=O)NCc2cccnc2)cc1	none
Cc1cc(Cl)ccc1NC(=O)CSc1nnc(-c2ccncc2)n1Cc1ccco1	SK-BR-3 tox 24h 39 (no result: Jurkat viability)
O=C(COC(=O)c1ccc(Br)o1)NCc1ccco1	none (no result: Jurkat viability)
CCOC(=O)c1[nH]c(C)c(C(=O)Nc2ccc(C)cc2C)c1C	Jurkat viability 93 (no result: SK-BR-3 tox 24h)
CC(=O)Nc1cccc(NC(=O)CSc2nnnn2C)c1	none
N#C/C(=C/c1ccc(N2CCCCCC2)o1)c1ccc(F)cc1	HER2 expr 66K -14.0, Jurkat viability 98.8
Cc1onc(-c2ccccc2)c1C(=O)n1nnc2ccccc21	HER2 expr 66K 2.2 (no result: SK-BR-3 tox 24h)
CSc1nsc(SCC(=O)Nc2c(C)n(C)n(-c3ccccc3)c2=O)n1	none

Screening results deposited in PubChem BioAssay by several laboratories.
